Assay results taken from ChEMBL document CHEMBL3877241 (J Med Chem, 2016).

Experiments:
[1] = molecular target: T1, Protein deacetylase HDAC6 (Homo sapiens, UniProt Q9UBN7); assay: Inhibition of full length human recombinant N-terminal GST-tagged HDAC6 (1 to 1215 residues) expressed in sf9 cells preincubated with enzyme followed by fluorogenic Arg-His-Lys-Lys(Ac)-AMC substrate addition measured after 2 hrs by fluorescence assay
T1 sequence (Q9UBN7 whole entry): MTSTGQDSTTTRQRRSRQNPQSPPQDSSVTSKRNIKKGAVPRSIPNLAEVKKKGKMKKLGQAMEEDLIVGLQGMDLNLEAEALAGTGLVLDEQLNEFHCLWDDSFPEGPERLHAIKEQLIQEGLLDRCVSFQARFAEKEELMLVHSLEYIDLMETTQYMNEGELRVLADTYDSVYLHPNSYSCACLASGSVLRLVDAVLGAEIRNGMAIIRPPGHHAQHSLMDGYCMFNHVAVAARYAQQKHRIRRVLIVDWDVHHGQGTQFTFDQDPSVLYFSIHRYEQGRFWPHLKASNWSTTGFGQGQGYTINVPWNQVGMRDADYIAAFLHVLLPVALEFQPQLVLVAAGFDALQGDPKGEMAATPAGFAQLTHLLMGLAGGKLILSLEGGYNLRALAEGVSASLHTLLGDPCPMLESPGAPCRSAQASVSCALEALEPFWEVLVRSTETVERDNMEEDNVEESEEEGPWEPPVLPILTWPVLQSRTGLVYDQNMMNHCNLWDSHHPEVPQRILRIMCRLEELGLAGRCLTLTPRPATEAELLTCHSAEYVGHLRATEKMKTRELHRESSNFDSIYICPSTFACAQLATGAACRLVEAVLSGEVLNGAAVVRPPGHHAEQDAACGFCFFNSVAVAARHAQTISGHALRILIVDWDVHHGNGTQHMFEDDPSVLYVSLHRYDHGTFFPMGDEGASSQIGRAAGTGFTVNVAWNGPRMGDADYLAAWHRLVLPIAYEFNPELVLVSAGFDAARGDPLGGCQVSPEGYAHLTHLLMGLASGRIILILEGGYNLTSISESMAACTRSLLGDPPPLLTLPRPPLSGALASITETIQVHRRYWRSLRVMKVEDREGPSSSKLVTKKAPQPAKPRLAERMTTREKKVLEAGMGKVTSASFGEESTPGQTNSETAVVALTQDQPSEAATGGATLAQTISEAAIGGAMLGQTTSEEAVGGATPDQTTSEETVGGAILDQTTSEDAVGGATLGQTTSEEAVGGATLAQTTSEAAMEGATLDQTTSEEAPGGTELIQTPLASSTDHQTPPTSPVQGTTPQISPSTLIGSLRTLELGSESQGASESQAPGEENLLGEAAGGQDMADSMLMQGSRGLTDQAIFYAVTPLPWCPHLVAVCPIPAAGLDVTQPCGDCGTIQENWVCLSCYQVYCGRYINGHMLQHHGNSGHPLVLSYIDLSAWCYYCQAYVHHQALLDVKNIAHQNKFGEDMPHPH

[2] = Antiproliferative activity against human HCT116 cells after 72 hrs by MTT assay; assay type: functional, cell-based; conditions: HCT-116, 72 h
Outline: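 MTT viability after 72 h exposure. Cells seeded at 2500/well and left 24 h before compound addition; DMSO at 0.5% v/v final. MTT added in FBS-free medium for 3 h at 37 °C, formazan dissolved in DMSO, absorbance read at 570 nm. IC50 from a sigmoidal fit of % viability vs log concentration; triplicates on separate occasions using two different stock solutions.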

[3] = Antiproliferative activity against human MDA-MB-231 cells after 72 hrs by MTT assay; assay type: functional, cell-based; conditions: MDA-MB-231, 72 h
[4] = molecular target: T2, Tyrosine-protein kinase JAK2 (Homo sapiens, UniProt O60674); assay: Inhibition of JAK2 (unknown origin)
[5] = Antiproliferative activity against human MCF7 cells after 72 hrs by MTT assay; assay type: functional, cell-based; conditions: MCF7, 72 h
[6] = Antiproliferative activity against human PC3 cells after 72 hrs by MTT assay; assay type: functional, cell-based; conditions: PC-3, 72 h
[7] = molecular target: T2, Tyrosine-protein kinase JAK2; assay: Inhibition of JAK2 (unknown origin) preincubated for 20 mins followed by [33P]ATP addition measured after 120 mins by Hotspot assay
cells = assay type: functional, cell-based; conditions: Homo sapiens, HEL 92.1.7, 36 h
[8] = Antiproliferative activity against human HL60 cells; assay type: functional, cell-based; conditions: HL-60
Histone deacetylase 1 = Histone deacetylase 1 (Homo sapiens, UniProt Q13547); assay: Inhibition of full length human recombinant C-terminal FLAG/His-tagged HDAC1 (1 to 482 residues) expressed in sf21 cells preincubated with enzyme followed by fluorogenic Arg-His-Lys-Lys(Ac)-AMC substrate addition measured after 2 hrs by fluorescence assay
[9] = Antiproliferative activity against human Jurkat cells; assay type: functional, cell-based
[10] = molecular target: T3, Protein deacetylase HDAC6 (Homo sapiens) (UniProt Q9UBN7); assay: Inhibition of full length human recombinant N-terminal GST-tagged HDAC6 (1 to 1215 residues) expressed in sf9 cells at 10 uM preincubated with enzyme followed by fluorogenic Arg-His-Lys-Lys(Ac)-AMC substrate addition measured after 2 hrs by fluorescence assay relative to control
T3 sequence (whole entry): T1 sequence (Q9UBN7 whole entry)

[11] = Antiproliferative activity against mouse TAMH cells after 24 hrs by CellTiter-Glo assay; assay type: ADME, cell-based
[12] = Half life in rat liver microsomes at 3 uM preincubated for 5 mins followed by NADPH addition by LC-MS/MS analysis; assay type: ADME
Outline: (§1)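 Male and female rat liver microsomes (0.3 mg protein/mL final) with compound at 3 μM final in 0.1 M phosphate buffer pH 7.4. Preincubated 5 min at 37 °C, then started with NADPH (1 mM final). Sampled at 0, 5, 10, 15, 30 and 45 min and quenched with cold acetonitrile containing internal standard. Read by LC-MS/MS; run in triplicate; midazolam (3 μM) as positive control.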

[13] = Apparent intrinsic clearance in rat liver microsomes at 3 uM preincubated for 5 mins followed by NADPH addition measured after 45 mins by LC-MS/MS analysis; assay type: ADME; conditions: read-out: CLH(app); outline: as §1
[14] = Therapeutic index, ratio of IC50 for mouse TAMH cells to IC50 for human cancer cells; conditions: cancer cell lines
[15] = Antiproliferative activity against human OPM2 cells after 48 hrs by CellTiter-Glo assay; assay type: functional, cell-based; conditions: OPM-2, 48 h
Outline: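 OPM2 grown in RPMI 1640 with 10% FBS and penicillin/streptomycin at 37 °C, 5% CO2. Treated at 25,000 cells/well in triplicate for 48 h. Viability read by CellTiter-Glo luminescence. IC50 taken from a sigmoidal fit of % viability vs log concentration.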

Histone deacetylase 1, sequence (Q13547 whole entry, the tested form may be a part): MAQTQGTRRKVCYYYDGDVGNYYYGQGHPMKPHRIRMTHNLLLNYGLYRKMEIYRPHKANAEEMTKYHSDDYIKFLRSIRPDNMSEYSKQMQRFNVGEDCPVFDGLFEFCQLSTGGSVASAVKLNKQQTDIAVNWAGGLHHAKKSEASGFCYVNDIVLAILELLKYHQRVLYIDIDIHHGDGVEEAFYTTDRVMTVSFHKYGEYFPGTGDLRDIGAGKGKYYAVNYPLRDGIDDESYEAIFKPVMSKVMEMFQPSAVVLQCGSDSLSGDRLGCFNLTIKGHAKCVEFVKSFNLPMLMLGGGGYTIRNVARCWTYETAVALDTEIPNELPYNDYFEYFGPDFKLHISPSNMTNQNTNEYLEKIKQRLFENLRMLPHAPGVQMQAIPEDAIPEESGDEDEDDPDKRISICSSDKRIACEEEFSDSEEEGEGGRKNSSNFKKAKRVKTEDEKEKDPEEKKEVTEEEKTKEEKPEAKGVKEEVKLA
T2 sequence (O60674 whole entry): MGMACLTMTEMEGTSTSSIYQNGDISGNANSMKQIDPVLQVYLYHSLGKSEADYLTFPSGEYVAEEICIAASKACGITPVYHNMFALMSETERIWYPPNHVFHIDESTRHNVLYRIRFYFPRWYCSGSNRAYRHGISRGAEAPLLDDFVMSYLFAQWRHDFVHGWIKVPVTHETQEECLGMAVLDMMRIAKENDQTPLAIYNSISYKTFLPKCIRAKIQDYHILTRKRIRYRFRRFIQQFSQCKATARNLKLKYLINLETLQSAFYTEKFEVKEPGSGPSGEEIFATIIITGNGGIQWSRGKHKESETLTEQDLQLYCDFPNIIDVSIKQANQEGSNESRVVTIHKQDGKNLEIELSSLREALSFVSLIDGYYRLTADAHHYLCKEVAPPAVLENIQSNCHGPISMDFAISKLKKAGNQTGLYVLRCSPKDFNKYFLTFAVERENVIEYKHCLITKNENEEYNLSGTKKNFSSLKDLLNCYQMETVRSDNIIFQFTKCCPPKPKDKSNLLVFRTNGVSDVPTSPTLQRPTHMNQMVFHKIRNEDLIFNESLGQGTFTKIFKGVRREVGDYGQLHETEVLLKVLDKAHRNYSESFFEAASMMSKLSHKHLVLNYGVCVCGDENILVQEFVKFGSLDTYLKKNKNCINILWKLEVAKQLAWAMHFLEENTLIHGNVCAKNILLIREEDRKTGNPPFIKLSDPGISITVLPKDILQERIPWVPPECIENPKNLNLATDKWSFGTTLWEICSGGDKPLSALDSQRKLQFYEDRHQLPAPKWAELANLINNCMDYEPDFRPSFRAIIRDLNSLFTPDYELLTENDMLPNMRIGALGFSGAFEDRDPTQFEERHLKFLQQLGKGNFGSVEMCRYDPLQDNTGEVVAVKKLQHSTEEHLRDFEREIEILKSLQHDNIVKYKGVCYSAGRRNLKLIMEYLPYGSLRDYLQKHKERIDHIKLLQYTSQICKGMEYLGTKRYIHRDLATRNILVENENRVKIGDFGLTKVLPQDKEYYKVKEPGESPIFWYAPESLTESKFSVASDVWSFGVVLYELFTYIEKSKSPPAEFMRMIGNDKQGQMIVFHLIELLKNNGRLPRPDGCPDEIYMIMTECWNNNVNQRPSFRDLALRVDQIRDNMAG

## O=C(O)c1cccc(NCCOc2ccc3cc2COC/C=C/COCc2cccc(c2)-c2ccnc(n2)N3)c1
[1]
  IC50: 53000 nM
[2]
  IC50: 59.2 µM
[3]
  IC50: 21.4 µM
[4]
  IC50: < 39 nM

## O=C(O)CCCCCOc1ccc2cc1COC/C=C/COCc1cccc(c1)-c1ccnc(n1)N2
[1]
  IC50: 45000 nM
[2]
  IC50: 41 µM
[3]
  IC50: 19.9 µM
[4]
  IC50: < 39 nM

## O=C(O)CCCCCCCOc1ccc2cc1COC/C=C/COCc1cccc(c1)-c1ccnc(n1)N2
[1]
  IC50: 10000 nM
[2]
  IC50: 8.04 µM
[5]
  IC50: 27.7 µM
[3]
  IC50: 17.1 µM
[6]
  IC50: 22.8 µM
[4]
  IC50: < 39 nM

## O=C(O)CCCCOc1ccc2cc1COC/C=C/COCc1cccc(c1)-c1ccnc(n1)N2
[2]
  IC50: 36 µM
[3]
  IC50: 25.9 µM
[4]
  IC50: < 39 nM

## O=C(O)CCCCCCOc1ccc2cc1COC/C=C/COCc1cccc(c1)-c1ccnc(n1)N2
[1]
  IC50: 2800 nM
[2]
  IC50: 6.06 µM
[5]
  IC50: 20 µM
[7]
  IC50: 2.57 nM
[3]
  IC50: 12 µM
[6]
  IC50: 8.76 µM

## O=C(CCCCCOc1ccc2cc1COC/C=C/COCc1cccc(c1)-c1ccnc(n1)N2)NO
[1]
  IC50: 28 nM
[2]
  IC50: 2.56 µM
[5]
  IC50: 4.81 µM
cells
  IC50: > 2000 nM
[7]
  IC50: 4.3 nM
[3]
  IC50: 8.07 µM
[6]
  IC50: 8.11 µM
[8]
  IC50: > 4 µM
Histone deacetylase 1
  IC50: 4070 nM
[9]
  IC50: 2900 nM

## O=C(NO)c1cccc(NCCOc2ccc3cc2COC/C=C/COCc2cccc(c2)-c2ccnc(n2)N3)c1
[1]
  IC50: 2900 nM
[2]
  IC50: 2.01 µM
[7]
  IC50: 9 nM
[3]
  IC50: > 50 µM
[6]
  IC50: > 100 µM

## O=C(O)CCCCCC(=O)Nc1ccc(NCCOc2ccc3cc2COC/C=C/COCc2cccc(c2)-c2ccnc(n2)N3)cc1
[10]
  inhibition: 20 to 24%

## O=C(CCCCCC(=O)Nc1ccc(NCCOc2ccc3cc2COC/C=C/COCc2cccc(c2)-c2ccnc(n2)N3)cc1)NO
[1]
  IC50: 2.5 nM
cells
  IC50: > 2000 nM
[7]
  IC50: 6.9 nM
[6]
  IC50: > 100 µM
[8]
  IC50: > 4 µM
[9]
  IC50: > 4000 nM

## O=C(CCCCCCCOc1ccc2cc1COC/C=C/COCc1cccc(c1)-c1ccnc(n1)N2)NO
[1]
  IC50: 15.8 nM
[2]
  IC50: 6.23 µM
[5]
  IC50: 9.48 µM
cells
  IC50: > 2000 nM
[7]
  IC50: 5 nM
[11]
  IC50: 5.26 µM
[12]
  half-life at 3 µM: 21 to 23.4 min
[3]
  IC50: 6.44 µM
[13]
  CLint scaled at 3 µM: 200 to 225 mL/min/kg
[6]
  IC50: 10.1 µM
[14]
  selectivity ratio: 1.8
[8]
  IC50: > 4 µM
Histone deacetylase 1
  IC50: 2340 nM
[9]
  IC50: 2480 nM

## O=C(NO)C1CCN(CCOc2ccc3cc2COC/C=C/COCc2cccc(c2)-c2ccnc(n2)N3)CC1
[1]
  IC50: 899 nM
[2]
  IC50: 1.2 µM
[5]
  IC50: 1.68 µM
[7]
  IC50: 0.97 nM
[3]
  IC50: 3.41 µM
[6]
  IC50: 2.79 µM

## O=C(CCCCOc1ccc2cc1COC/C=C/COCc1cccc(c1)-c1ccnc(n1)N2)NO
[1]
  IC50: 107 nM
[2]
  IC50: 1.41 µM
[5]
  IC50: 7.87 µM
[7]
  IC50: 2.45 nM
[3]
  IC50: 12.7 µM
[6]
  IC50: 10.1 µM
Histone deacetylase 1
  IC50: 3090 nM

## O=C(O)C1CCN(CCOc2ccc3cc2COC/C=C/COCc2cccc(c2)-c2ccnc(n2)N3)CC1
[1]
  IC50: > 100000 nM
[2]
  IC50: 8.2 µM
[3]
  IC50: 10.7 µM
[4]
  IC50: < 39 nM

## O=C(CCCCCCC(=O)Nc1ccccc1)NO [VORINOSTAT]
[2]
  IC50: 1.85 µM
[15]
  IC50: 2910 nM
[8]
  IC50: 2.28 µM

## O=C(O)c1ccc(OCCOc2ccc3cc2COC/C=C/COCc2cccc(c2)-c2ccnc(n2)N3)cc1
[1]
  IC50: > 100000 nM
[2]
  IC50: 29.7 µM
[3]
  IC50: 54.2 µM
[4]
  IC50: < 39 nM

## CN1CCc2c(c3ccccc3n2Cc2ccc(C(=O)NO)cc2)C1 [TUBASTATIN A]
[2]
  IC50: 2 µM
[5]
  IC50: 3.7 µM
cells
  IC50: > 2000 nM
[3]
  IC50: 10.4 µM
[6]
  IC50: 8.6 µM
[8]
  IC50: > 4 µM
[9]
  IC50: > 4000 nM

## O=C(NO)c1ccc(OCCOc2ccc3cc2COC/C=C/COCc2cccc(c2)-c2ccnc(n2)N3)cc1
[1]
  IC50: 66 nM
[7]
  IC50: 1.27 nM
[6]
  IC50: 1.6 µM

## O=C(CCCCCCC(=O)Nc1ccc(NCCOc2ccc3cc2COC/C=C/COCc2cccc(c2)-c2ccnc(n2)N3)cc1)NO
[1]
  IC50: 2.3 nM
cells
  IC50: > 2000 nM
[7]
  IC50: 30 nM
[3]
  IC50: 3.43 µM
[6]
  IC50: > 100 µM
[8]
  IC50: > 4 µM
[9]
  IC50: > 4000 nM

## O=C(O)c1ccc(NCCOc2ccc3cc2COC/C=C/COCc2cccc(c2)-c2ccnc(n2)N3)cc1
[1]
  IC50: 64000 nM
[7]
  IC50: < 39 nM
[3]
  IC50: 46 µM

## O=C(O)CCCOc1ccc2cc1COC/C=C/COCc1cccc(c1)-c1ccnc(n1)N2
[2]
  IC50: 124 µM
[7]
  IC50: 47 nM
[3]
  IC50: 53.5 µM

## O=C(CCCOc1ccc2cc1COC/C=C/COCc1cccc(c1)-c1ccnc(n1)N2)NO
[1]
  IC50: 510 nM
[2]
  IC50: 3.64 µM
[5]
  IC50: 2.78 µM
[3]
  IC50: 5.91 µM
[6]
  IC50: 4.61 µM
Histone deacetylase 1
  IC50: 2400 nM

## O=C(NO)c1ccc(NCCOc2ccc3cc2COC/C=C/COCc2cccc(c2)-c2ccnc(n2)N3)cc1
[1]
  IC50: 395 nM
[2]
  IC50: 3.2 µM
[5]
  IC50: 3.84 µM
[7]
  IC50: 1.71 nM
[3]
  IC50: 8.69 µM
[6]
  IC50: 4.58 µM

## O=C(O)CCCCCCC(=O)Nc1ccc(NCCOc2ccc3cc2COC/C=C/COCc2cccc(c2)-c2ccnc(n2)N3)cc1
[1]
  IC50: 2600 nM
[2]
  IC50: 2.7 µM
[7]
  IC50: 2.31 nM
